# Results from ChEMBL document CHEMBL1275292, “Design and synthesis of bioactive adamantanaminoalcohols and adamantanamines” (Eur J Med Chem, 2010).
# The source made the active and inactive calls. The calls are words filed in the database; no cut-off is given here.
# Tests used:
# [1] = Cytotoxicity against MDCK cells by MTS assay; type: cell-based, Canis lupus familiaris; conditions: dog
# Trypanosoma brucei [2] = assay: Antiparasitic activity against Trypanosoma brucei 427 bloodstream forms assessed as inhibition of parasite growth at 5 ug/mL after 48 hrs; type: functional; conditions: Trypanosoma brucei, 427, 48 h; read-out: GI
# H3N2 subtype [3] = assay: Antiviral activity against Influenza A virus (A/Hong Kong/7/1987(H3N2)) infected in MDCK cells assessed as inhibition of virus-induced cytopathogenicity by MTS assay; type: functional, organism-based
# In short: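 MDCK cells infected with influenza A/HK/7/87 (H3N2), whose M2 carries serine at position 31. Virus-induced cytopathic effect was read after multiple replication cycles at 72 h post infection by microscopic scoring and by a colorimetric formazan MTS cell-viability assay. EC50 is the concentration giving 50% inhibition of CPE by MTS. Compounds were tested as hydrochlorides, aminoalcohols as free bases. Values are mean ± SD with the number of independent determinations.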
# [4] = Selectivity index, ratio of MCC for MDCK cells to EC50 for Influenza A virus (A/Hong Kong/7/1987(H3N2)); type: toxicity, cell-based; conditions: dog, read-out: Selectivity Index
# Trypanosoma brucei [5] = assay: Antiparasitic activity against Trypanosoma brucei 427 bloodstream forms assessed as inhibition of parasite growth after 48 hrs; type: functional, organism-based
# In short: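 Bloodstream-form T. brucei strain 427 were grown at 37 °C and pH 7.4 in modified Iscove's medium, in 4 ml cultures for 48 h across a drug range of 0.1 to 25. Cell densities were counted by hemocytometer and growth was expressed as % of untreated controls. IC50 and IC90 were derived from these counts, as mean ± SD of three experiments.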
# H3N2 subtype [6] = assay: Antiviral activity against Influenza A virus (A/Hong Kong/7/1987(H3N2)) infected in MDCK cells assessed as inhibition of virus-induced cytopathogenicity at 500 uM by MTS assay; type: functional, organism-based
# [7] = Trypanosoma brucei, 427, 48 h, read-out: IC50
SMILES,MCC [1],inhibition of growth at 5 µg/mL (Trypanosoma brucei [2]),EC50 (H3N2 subtype [3]),selectivity ratio [4],IC50 (Trypanosoma brucei [5]),inhibition (H3N2 subtype [6]),"IC90 (Trypanosoma brucei [5]; Trypanosoma brucei, 427, 48 h)",IC50 (Trypanosoma brucei [5]; [7])
NC1CC2CC3CC(C2)C1C3 (centres undefined),107 µM,30%,1.5 µM,69,Not Active,–,–,–
NC1C2CC3CC(C2)CC1(c1ccccc1)C3 (centres undefined),218 µM,–,–,–,–,inactive,> 20 µM,11.1 µM
NC(=O)c1ncn([C@@H]2O[C@H](CO)[C@@H](O)[C@H]2O)n1 [RIBAVIRIN],–,–,8.7 µM,–,–,–,–,–
NC12CC3CC(CC(C3)C1)C2 [AMANTADINE],> 100 µM,–,2 µM,> 51,–,–,–,–
CN(C)CCCC12CC3CC(CC(C3)C1O)C2 (centres undefined),> 250 µM,–,–,–,–,inactive,1.8 µM,0.84 µM
CNC1(c2ccccn2)C2CC3CC(C2)CC1C3 (centres undefined),264 µM,–,–,–,–,inactive,> 25 µM,24.6 µM
NC1(CO)C2CC3CC(C2)CC1C3 (centres undefined),> 459 µM,–,1.46 µM,> 314,–,–,18.2 µM,9.4 µM
CN(C)CCC[C@]1(O)CC2CC3CC(C2)C1C3 (some centres undefined),> 250 µM,–,–,–,–,inactive,1.7 µM,0.84 µM
CC(N)C12CC3CC(CC(C3)C1)C2 (centres undefined) [RIMANTADINE],> 100 µM,–,≤ 0.362 µM,> 276,–,–,14 µM,–
NCC1(O)C2CC3CC(C2)CC1C3 (centres undefined),–,30%,–,–,Not Active,inactive,–,–
NCC1(CO)C2CC3CC(C2)CC1C3 (centres undefined),87 µM,30%,0.34 µM,256,Not Active,–,–,–
CN(C)CCCC12CC3CC(CC(C3)C1N)C2 (centres undefined),> 200 µM,30%,–,–,Not Active,inactive,–,–
CNC(CN)C12CC3CC(CC(C3)C1)C2 (centres undefined),404 µM,–,–,–,–,inactive,7.8 µM,5.2 µM
NCCC12CC3CC(CC(C3)C1O)C2 (centres undefined),512 µM,30%,8.6 µM,60,Not Active,–,–,–
OC1(C2CCCCN2)C2CC3CC(C2)CC1C3 (centres undefined),208 µM,30%,–,–,Not Active,inactive,–,–
NCCC1(O)C2CC3CC(C2)CC1C3 (centres undefined),17 µM,30%,6.24 µM,3,Not Active,–,–,–
NCCC1(O)CC2CC3CC(C2)C1C3 (centres undefined),512 µM,30%,7.68 µM,67,Not Active,–,–,–
